This is an account of results in paper PMC10883374 (Science Advances, 2022).

Experiment [1] concerns the target T1, hSAMTOR (WT) interaction with GATOR1-KICSTOR (Homo sapiens, UniProt Q1RMZ1).
T1 sequence (Q1RMZ1 1-405): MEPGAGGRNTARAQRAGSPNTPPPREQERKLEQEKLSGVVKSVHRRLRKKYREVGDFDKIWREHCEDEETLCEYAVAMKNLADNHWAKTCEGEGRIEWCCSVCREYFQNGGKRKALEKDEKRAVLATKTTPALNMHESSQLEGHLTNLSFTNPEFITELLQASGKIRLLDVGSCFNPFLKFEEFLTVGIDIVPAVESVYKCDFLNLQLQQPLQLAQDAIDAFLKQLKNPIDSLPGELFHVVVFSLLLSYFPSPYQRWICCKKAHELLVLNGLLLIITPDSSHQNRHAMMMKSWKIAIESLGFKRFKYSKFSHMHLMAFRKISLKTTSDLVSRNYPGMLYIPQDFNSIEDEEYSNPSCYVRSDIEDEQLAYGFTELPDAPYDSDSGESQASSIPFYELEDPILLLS
It counts as biochemical. The conditions noted are these: WT full-length hSAMTOR, HEK 293T cell lysates, 0.5 mM SAM.

For the next experiment, the target named is hSAMTOR. The settings on record: read-out: dissociation constant (Kd); cited from earlier work.
Experiment [2] has as its target T2, D190A hSAMTOR interaction with GATOR1-KICSTOR (Homo sapiens, UniProt Q1RMZ1, D190A).
T2 sequence (Q1RMZ1 1-405 D190A): T1 sequence (Q1RMZ1 1-405) with D190A
In words: Co-IP of Flag-hSAMTOR-D190A with HA-Nprl3 and Myc-Kaptin with or without SAM. The conditions noted are these: HEK 293T cell lysates, 0.5 mM SAM. Type of experiment: biochemical.

The target of experiment [3] is T3, R95A hSAMTOR interaction with GATOR1-KICSTOR (Homo sapiens, UniProt Q1RMZ1, R95A).
T3 sequence (Q1RMZ1 1-405 R95A): T1 sequence (Q1RMZ1 1-405) with R95A
In words: Co-IP of Flag-hSAMTOR-R95A with HA-Nprl3 and Myc-Kaptin with or without SAM. Type of experiment: biochemical. The conditions noted are these: HEK 293T cell lysates, 0.5 mM SAM.

Experiment [4] concerns the target dSAMTOR (WT, full-length) (Drosophila melanogaster, UniProt Q9W138). Put plainly: ITC ligand binding, WT dSAMTOR. The method in brief:
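Full-length dSAMTOR was expressed as His6-SUMO fusion in E. coli BL21 (DE3), Ni-NTA purified, tag-cleaved, then gel-filtered into 10 mM Hepes pH 7.5, 150 mM NaCl, 1 mM DTT. ITC ran at 25°C: 20 × 2 µl injections of 1 mM SAM or SAH into 0.2 mM protein, discarding an initial 0.8 µl injection, with a buffer background titration. Single-site nonlinear least-squares fit gave ΔH, n and Kd.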

Where a chain is given by its changes, count along the chain named. “Also recorded” adds a separate entry of the source.

Sequence of dSAMTOR (WT, full-length) (Q9W138 whole entry, the tested form may be a part): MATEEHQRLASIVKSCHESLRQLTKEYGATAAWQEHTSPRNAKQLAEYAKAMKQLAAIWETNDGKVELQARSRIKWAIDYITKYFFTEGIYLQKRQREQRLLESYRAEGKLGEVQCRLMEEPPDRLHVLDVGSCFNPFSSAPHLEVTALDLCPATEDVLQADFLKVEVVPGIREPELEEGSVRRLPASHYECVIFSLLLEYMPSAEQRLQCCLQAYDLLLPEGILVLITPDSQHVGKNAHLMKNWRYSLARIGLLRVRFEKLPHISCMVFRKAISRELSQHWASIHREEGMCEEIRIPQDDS

The Kd is the free concentration of one partner at which half of the binding sites on the other are occupied at equilibrium, for simple one-to-one binding. Turning to `C[S+](CC[C@H](N)C(=O)[O-])C[C@H]1O[C@@H](n2cnc3c(N)ncnc32)[C@H](O)[C@@H]1O` (some centres unmarked) [SAM, S-adenosylmethionine], the “effect of SAM on interaction of hSAMTOR with GATOR1-KICSTOR (co-IP)” value was “essentially disrupts its interactions with GATOR1-KICSTOR; also recorded: substantially weakens the interaction” in experiment [1]; “comparable interactions with GATOR1 and KICSTOR in both the absence and presence of SAM” in experiment [2]; “comparable interactions with GATOR1 and KICSTOR in both the absence and presence of SAM” in experiment [3]. For the same compound, the Kd at hSAMTOR was 7 µM; in experiment [4] it was 10.7 ± 0.88 µM. Besides, in experiment [4] (ITC, 25°C, WT dSAMTOR), the TΔS turned out to be 4.66 kcal/mol. The compound further came in with a n value in experiment [4] (ITC, 25°C, WT dSAMTOR) of 0.75 ± 0.08. In experiment [4] (ITC, 25°C, WT dSAMTOR), the ΔH is -2.12 ± 0.05 kcal/mol.
